For 3 compounds, MIC, selectivity ratio and EC50 results are on record in ChEMBL document CHEMBL4311965, “Antimicrobial activity of amphipathic α,α-disubstituted β-amino amide derivatives against ESBL - CARBA producing multi-resistant bacteria; effect of halogenation, lipophilicity and cationic character” (Eur J Med Chem, 2019).

Values after ≈ are worked out from the molar mass of the structure shown. Bounds are passed on as bounds.

Data set [1] concerns Klebsiella pneumoniae. Put plainly: Antibacterial activity against multidrug-resistant Klebsiella pneumoniae 50667959 producing Verona integron encoded metallo beta-lactamse-1 cultured in MHB medium assessed as reduction in bacterial growth incubated for 24 hrs by microdilution susceptibility test. In kind it is functional. The note with it: Klebsiella pneumoniae, 50667959, 24 h. In a few lines: (§1)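 Broth microdilution per CLSI M07-A9 (modified). Working solutions made from concentrated DMSO stocks kept at r.t., diluted in double-distilled water, final DMSO <1%. Inoculum 1–1.2 x 10⁶ cells/mL in Mueller-Hinton broth, mixed 1:1 with compound. 37 °C, 24 h, four parallels. Read as OD₆₀₀. Where precipitation left residual OD, the point of major OD decrease was taken as the inhibitory concentration.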

For data set [2], the system named is Enterococcus faecium. Put plainly: Antibacterial activity against multidrug-resistant Enterococcus faecium 50901530 cultured in BHIB medium assessed as reduction in bacterial growth incubated for 24 hrs by microdilution susceptibility test. In kind it is functional. The note with it: Enterococcus faecium, 50901530, 24 h. In outline: (§2)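 Enterococci grown in Brain Heart Infusion broth, otherwise broth microdilution per CLSI M07-A9 (modified). Concentrated DMSO stocks kept at r.t. and diluted in double-distilled water, final DMSO <1%. Inoculum 1–1.2 x 10⁶ cells/mL mixed 1:1 with compound. 37 °C, 24 h, four parallels. OD₆₀₀ read-out, lowest concentration with no growth.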

Data set [3] relates to Acinetobacter baumannii. The experiment in a line: Antibacterial activity against multidrug-resistant Acinetobacter baumannii K55-13 producing oxcillinase-24 cultured in MHB medium assessed as reduction in bacterial growth incubated for 24 hrs by microdilution susceptibility test. The note with it: K55-13, 24 h. It counts as functional. In outline: as §1
In data set [4] the test system is Pseudomonas aeruginosa. The experiment in a line: Antibacterial activity against multidrug-resistant Pseudomonas aeruginosa K44-24 producing imipenem-type carbapenemase-14 cultured in MHB medium assessed as reduction in bacterial growth incubated for 24 hrs by microdilution susceptibility test. In kind it is functional. The note with it: K44-24, 24 h. In outline:
as §1

Data set [5] has as its system Escherichia coli. The experiment in a line: Antibacterial activity against multidrug-resistant Escherichia coli 50739822 producing New Delhi metallo-beta-lactamase-1 cultured in MHB medium assessed as reduction in bacterial growth incubated for 24 hrs by microdilution susceptibility test. In kind it is functional. The note with it: Escherichia coli, 50739822, 24 h. In outline: as §1

Data set [6] concerns Klebsiella pneumoniae. Put plainly: Antibacterial activity against multidrug-resistant Klebsiella pneumoniae 50531633 producing New Delhi metallo-beta-lactamase-1 and oxcillinase-181 cultured in MHB medium assessed as reduction in bacterial growth incubated for 24 hrs by microdilution susceptibility test. In kind it is functional. The settings on record: Klebsiella pneumoniae, 50531633, 24 h. In a few lines:
as §1

Data set [7] concerns Klebsiella pneumoniae. The experiment in a line: Antibacterial activity against multidrug-resistant Klebsiella pneumoniae K47-25 producing carbapenemase-2 cultured in MHB medium assessed as reduction in bacterial growth incubated for 24 hrs by microdilution susceptibility test. It counts as functional. The settings on record: K47-25, 24 h. In outline:
as §1

The nature of data set [8]: Selectivity index, ratio of EC50 for hemolytic activity against human RBC to MIC for antibacterial activity against Staphylococcus aureus ATCC 9144. The settings on record: human red blood cells (RBC). In kind it is toxicity. In outline: (§3)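 Selectivity index is the RBC haemolysis EC50 divided by the MIC against the E. coli or S. aureus reference strain.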
For data set [9], the system named is Escherichia coli. The experiment in a line: Antibacterial activity against multidrug-resistant Escherichia coli 50857972 producing imipenem-type carbapenemase-26 cultured in MHB medium assessed as reduction in bacterial growth incubated for 24 hrs by microdilution susceptibility test. It counts as functional. The note with it: Escherichia coli, 50857972, 24 h. In a few lines: as §1

The subject of data set [10] is Corynebacterium glutamicum. The experiment in a line: Antibacterial activity against Corynebacterium glutamicum ATCC 13032 cultured in MHB medium assessed as no bacterial growth incubated at 20 degC for 24 hrs by microdilution susceptibility test. In kind it is functional. The note with it: ATCC 13032, 24 h. In a few lines:
(§4)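 Broth microdilution per CLSI M07-A9 with modifications. Inoculum about 2.5–3 x 10⁴ cells/mL in Mueller-Hinton broth, mixed 1:1 with test derivative. DMSO stocks diluted in double-distilled water, final DMSO <1%. Incubation 24 h at 37 °C (20 °C for C. glutamicum). Growth and sterility controls included; oxytetracycline reference.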

Data set [11] relates to Staphylococcus aureus. The experiment in a line: Antibacterial activity against multidrug-resistant Staphylococcus aureus IHT 99040 cultured in MHB medium assessed as reduction in bacterial growth incubated for 24 hrs by microdilution susceptibility test. The settings on record: IHT 99040, 24 h. It counts as functional. In a few lines:
as §1

Data set [12] deals with Acinetobacter baumannii. The experiment in a line: Antibacterial activity against multidrug-resistant Acinetobacter baumannii K44-35 producing oxcillinase-23 cultured in MHB medium assessed as reduction in bacterial growth incubated for 24 hrs by microdilution susceptibility test. In kind it is functional. The settings on record: K44-35, 24 h. In a few lines:
as §1

Data set [13] deals with Pseudomonas aeruginosa. The experiment in a line: Antibacterial activity against Pseudomonas aeruginosa PA01 DSM 19880 (ATCC 15692) cultured in MHB medium assessed as no bacterial growth incubated at 37 degC for 24 hrs by microdilution susceptibility test. It counts as functional. The settings on record: PAO1 DSM 19880 (ATCC 15692). In outline:
as §4

The test system of data set [14] is Erythrocyte. Put plainly: Hemolytic activity against human RBC incubated for 1 hr. In kind it is cell-based. In outline: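 Heparinized human blood washed three times in warm PBS and set to 10% hct. Erythrocytes at 1% v/v final, with compound in PBS (DMSO <1%), shaken 1 h at 37 °C and then centrifuged. Supernatant absorbance read at 405 and 545 nm after PBS background subtraction. Haemolysis taken relative to 1% Triton X-100. Three independent replicates, EC50 averaged.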

The subject of data set [15] is Enterococcus faecium. Put plainly: Antibacterial activity against multidrug-resistant Enterococcus faecium 50758899 cultured in BHIB medium assessed as reduction in bacterial growth incubated for 24 hrs by microdilution susceptibility test. It counts as functional. The note with it: Enterococcus faecium, 50758899, 24 h. In outline:
as §2

Data set [16] concerns Escherichia coli. The experiment in a line: Antibacterial activity against multidrug-resistant Escherichia coli 50579417 producing oxcillinase-48 cultured in MHB medium assessed as reduction in bacterial growth incubated for 24 hrs by microdilution susceptibility test. It counts as functional. The settings on record: Escherichia coli, 50579417, 24 h. In a few lines: as §1

Data set [17] in a line: Selectivity index, ratio of EC50 for hemolytic activity against human RBC to MIC for antibacterial activity against Escherichia coli ATCC 25922. It counts as toxicity. The note with it: human red blood cells (RBC). In outline: as §3
The subject of data set [18] is Klebsiella pneumoniae. The experiment in a line: Antibacterial activity against multidrug-resistant Klebsiella pneumoniae K66-45 producing New Delhi metallo-beta-lactamase-1 cultured in MHB medium assessed as reduction in bacterial growth incubated for 24 hrs by microdilution susceptibility test. In kind it is functional. The settings on record: K66-45, 24 h. In outline: as §1

For data set [19], the system named is Pseudomonas aeruginosa. The experiment in a line: Antibacterial activity against multidrug-resistant Pseudomonas aeruginosa 50692172 producing New Delhi metallo-beta-lactamase-1 cultured in MHB medium assessed as reduction in bacterial growth incubated for 24 hrs by microdilution susceptibility test. In kind it is functional. The note with it: Pseudomonas aeruginosa, 50692172, 24 h. In outline:
as §1

In data set [20] the test system is Escherichia coli. The experiment in a line: Antibacterial activity against multidrug-resistant Escherichia coli 50639799 producing Verona integron encoded metallo beta-lactamse-29 cultured in MHB medium assessed as reduction in bacterial growth incubated for 24 hrs by microdilution susceptibility test. In kind it is functional. The settings on record: Escherichia coli, 50639799, 24 h. In outline:
as §1

In data set [21] the test system is Pseudomonas aeruginosa. Put plainly: Antibacterial activity against multidrug-resistant Pseudomonas aeruginosa 50692520 producing Verona integron encoded metallo beta-lactamse cultured in MHB medium assessed as reduction in bacterial growth incubated for 24 hrs by microdilution susceptibility test. In kind it is functional. The note with it: Pseudomonas aeruginosa, 50692520, 24 h. In outline:
as §1

The test system of data set [22] is Staphylococcus aureus. Put plainly: Antibacterial activity against multidrug-resistant Staphylococcus aureus WIS cultured in MHB medium assessed as reduction in bacterial growth incubated for 24 hrs by microdilution susceptibility test. In kind it is functional. In outline: as §1
Data set [23] has as its system Acinetobacter baumannii. Put plainly: Antibacterial activity against multidrug-resistant Acinetobacter baumannii K47-42 producing oxcillinase-23 cultured in MHB medium assessed as reduction in bacterial growth incubated for 24 hrs by microdilution susceptibility test. It counts as functional. The settings on record: K47-42, 24 h. In outline: as §1

Regarding `N#CC(Cc1cc(C(F)(F)F)cc(C(F)(F)F)c1)(Cc1cc(C(F)(F)F)cc(C(F)(F)F)c1)C(=O)NCCN`, the MIC in [1] is greater than 32 µg/mL; in data set [2], 16 µg/mL (≈ 27.6 µM); in [3] it was greater than 32 µg/mL; in [4], greater than 32 µg/mL; in data set [5] it was greater than 32 µg/mL; in data set [6], greater than 32 µg/mL. Also, the MIC in [7] was greater than 32 µg/mL; in data set [9], greater than 32 µg/mL; in data set [10], 8 µg/mL (≈ 13.8 µM); in [11] it was 16 µg/mL (≈ 27.6 µM); in [12], greater than 32 µg/mL; in data set [13], 64 µg/mL (≈ 110 µM). The MIC in data set [15] was 8 µg/mL (≈ 13.8 µM); in data set [16], greater than 32 µg/mL; in data set [18] it was greater than 32 µg/mL; in data set [19] it was greater than 32 µg/mL; in [20] it was greater than 32 µg/mL; in data set [21], greater than 32 µg/mL. Further, the MIC in [22] is 16 µg/mL (≈ 27.6 µM); in [23] it was greater than 32 µg/mL. In addition, the selectivity ratio is 18 in data set [8] and 9 in data set [17]. The 50% effective concentration (EC50) in [14] was found to be 282 µg/mL (≈ 487 µM).

On to `N=C(N)NCCNC(=O)C(CNC(=N)N)(Cc1ccc(F)c2ccccc12)Cc1ccc(F)c2ccccc12`, for which the MIC in data set [1] was greater than 32 µg/mL; in [2], 4 µg/mL (≈ 7.52 µM); in data set [3], greater than 32 µg/mL; in data set [4] it was greater than 32 µg/mL; in data set [5], 32 µg/mL (≈ 60.2 µM); in data set [6], greater than 32 µg/mL. Further, the MIC in data set [7] is greater than 32 µg/mL; in data set [9], 32 µg/mL (≈ 60.2 µM); in data set [10], 0.5 µg/mL (≈ 0.941 µM); in data set [11], 4 µg/mL (≈ 7.52 µM); in data set [12] it was greater than 32 µg/mL; in data set [13] it was 8 µg/mL (≈ 15 µM). Besides, the MIC in data set [15] was 16 µg/mL (≈ 30.1 µM); in data set [16], 32 µg/mL (≈ 60.2 µM); in data set [18] it was greater than 32 µg/mL; in [19], greater than 32 µg/mL; in [20] it was 32 µg/mL (≈ 60.2 µM); in data set [21], greater than 32 µg/mL. Further, the MIC is 4 µg/mL (≈ 7.52 µM) in data set [22] and greater than 32 µg/mL in data set [23]. For the same compound, the values for the selectivity ratio in data set [8] and in data set [17] were 165 and 21, respectively. This compound also gave an EC50 in data set [14] of 329 µg/mL (≈ 619 µM).

For `NCCNCC(CN)(Cc1ccc(F)c2ccccc12)Cc1ccc(F)c2ccccc12`, the MIC in data set [1] was 8 µg/mL (≈ 18.5 µM); in data set [2], 4 µg/mL (≈ 9.23 µM); in data set [3] it was 16 µg/mL (≈ 36.9 µM); in data set [4], 16 µg/mL (≈ 36.9 µM); in [5] it was 4 µg/mL (≈ 9.23 µM); in [6], 4 µg/mL (≈ 9.23 µM). Besides, the MIC in data set [7] came to 8 µg/mL (≈ 18.5 µM); in [9] it was 8 µg/mL (≈ 18.5 µM); in [10], 1 µg/mL (≈ 2.31 µM); in data set [11], 8 µg/mL (≈ 18.5 µM); in data set [12] it was 8 µg/mL (≈ 18.5 µM); in data set [13], 4 µg/mL (≈ 9.23 µM). Further, the minimum inhibitory concentration (MIC) in data set [15] amounted to 4 µg/mL (≈ 9.23 µM); in data set [16] it was 8 µg/mL (≈ 18.5 µM); in data set [18], 8 µg/mL (≈ 18.5 µM); in data set [19] it was 16 µg/mL (≈ 36.9 µM); in [20], 8 µg/mL (≈ 18.5 µM); in data set [21] it was 16 µg/mL (≈ 36.9 µM). The MIC in data set [22] amounted to 4 µg/mL (≈ 9.23 µM); in data set [23], 16 µg/mL (≈ 36.9 µM). Besides, the selectivity ratio is 14 in data set [8] and 7 in data set [17]. Further, the EC50 in [14] was 27 µg/mL (≈ 62.3 µM).
